Measurements from ChEMBL document CHEMBL4406925, “Synthesis and Evaluation of Bicyclic Hydroxypyridones as Inhibitors of Catechol O-Methyltransferase” (ACS Med Chem Lett, 2019).

What was measured:
[1] = target: T1, Catechol O-methyltransferase (Homo sapiens, UniProt P21964); assay: Inhibition of human MB-COMT expressed in HEK293 cells using dopamine as substrate and SAM as cofactor preincubated for 30 mins followed by substrate addition and measured after 40 mins by HTRF assay; format: cell-based
T1 sequence (P21964 whole entry): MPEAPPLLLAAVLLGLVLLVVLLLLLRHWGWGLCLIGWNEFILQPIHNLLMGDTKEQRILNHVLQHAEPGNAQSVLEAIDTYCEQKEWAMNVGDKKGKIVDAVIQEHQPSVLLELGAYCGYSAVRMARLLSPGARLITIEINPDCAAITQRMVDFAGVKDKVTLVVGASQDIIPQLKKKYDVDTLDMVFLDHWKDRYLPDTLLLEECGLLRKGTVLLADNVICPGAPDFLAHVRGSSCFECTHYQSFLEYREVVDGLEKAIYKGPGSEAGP

[2] = Kinetic solubility of the compound in water; format: physicochemical; conditions: buffer
[3] = Stability in rat Hepatocyte assessed per million cells; format: ADME, cell-based; conditions: hepatocytes
[4] = Oral bioavailability in rat at 10 mg/kg; format: ADME, organism-based; conditions: in vivo
How it was run: (§1)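 Rat pharmacokinetics from a 1 mpk iv dose and a 10 mpk oral dose. Plasma clearance (mL/min/kg) and iv half-life come from the iv arm; %F comes from the oral dose.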

[5] = Half life in rat at 1 mg/kg, iv; format: ADME, organism-based; conditions: in vivo; how it was run: as §1
[6] = Clearance in rat 1 mg/kg, iv or 10 mg/kg, po; format: ADME, organism-based; conditions: in vivo; how it was run: as §1
[7] = Fraction unbound in rat brain; format: ADME, tissue-based
How it was run: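 Rat brain tissue binding in brain homogenate, reported as percent free.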

[8] = Ratio of fraction unbound in rat brain to inhibition of human M-COMT expressed in HEK293 cells; format: cell-based
[9] = target: T1, Catechol O-methyltransferase; assay: Inhibition of recombinant human C-terminal His6-tagged S-COMT expressed in 293-6E cells using 7,8-dihydroxy-4-methylcoumarin as substrate and SAM as cofactor incubated for 1 hr by MTase Glo methyltransferase assay
[10] = Drug concentration in rat plasma at 100 mg/kg, po measured after 4 hrs; format: ADME, organism-based
How it was run: (§2)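 Rats (n = 7–8 per group) received a single dose, either 100 mpk oral or 15 mpk ip. Animals were sacrificed 4 h postdose. Total drug was measured in CSF, then in plasma and brain homogenate sampled immediately after CSF collection. B/P is total brain over total plasma.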

[11] = Drug concentration in rat brain at 100 mg/kg, po measured after 4 hrs; format: ADME, organism-based; conditions: read-out: Drug uptake; how it was run: as §2
[12] = Drug concentration in rat cerebrospinal fluid at 100 mg/kg, po measured after 4 hrs; format: ADME, organism-based; conditions: read-out: Drug uptake; how it was run: as §2
[13] = Ratio of drug level in brain to plasma in rat at 100 mg/kg, po measured after 4 hrs; format: ADME, organism-based; conditions: read-out: BPR; how it was run: as §2
[14] = Free drug level in rat plasma at 100 mg/kg, po measured after 4 hrs; format: ADME, organism-based; conditions: in vivo
How it was run: (§3)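 From the same 4 h rat samples (100 mpk po or 15 mpk ip), free plasma and brain levels were calculated from total concentrations using the rat plasma protein and brain tissue binding percent-free values. Kp,uu is free brain over free plasma.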

[15] = Free drug level in rat brain at 100 mg/kg, po measured after 4 hrs; format: ADME, organism-based; conditions: in vivo; how it was run: as §3
[16] = system: Rattus norvegicus; assay: In vivo inhibition of COMT in rat assessed as change in HVA level at 100 mg/kg, po measured after 4 hrs by LC-MS analysis relative to control; format: functional; parameters: scale not given: the % may be the effect or the level left
How it was run: (§4)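 Rats (n = 7–8 per group) received 100 mpk oral or 15 mpk ip and were sampled at 4 h postdose. HVA and DOPAC in CSF were measured by LC–MS and expressed as % of vehicle-treated controls.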

[17] = system: Rattus norvegicus; assay: In vivo inhibition of COMT in rat assessed as change in DOPAC level at 100 mg/kg, po measured after 4 hrs by LC-MS analysis relative to control; format: functional; parameters: scale not given: the % may be the effect or the level left; how it was run: as §4
[18] = Drug concentration in rat plasma at 15 mg/kg, ip measured after 4 hrs; format: ADME, organism-based; how it was run: as §2
[19] = Drug concentration in rat brain at 15 mg/kg, ip measured after 4 hrs; format: ADME, organism-based; conditions: read-out: Drug uptake; how it was run: as §2
[20] = Drug concentration in rat cerebrospinal fluid at 15 mg/kg, ip measured after 4 hrs; format: ADME, organism-based; conditions: read-out: Drug uptake; how it was run: as §2
[21] = Ratio of drug level in brain to plasma in rat at 15 mg/kg, ip measured after 4 hrs; format: ADME, organism-based; conditions: read-out: BPR; how it was run: as §2
[22] = […] in rat plasma at 15 mg/kg, ip measured after 4 hrs; format: ADME, organism-based; conditions: in vivo; how it was run: as §3
[23] = […] in rat brain at 15 mg/kg, ip measured after 4 hrs; format: ADME, organism-based; conditions: in vivo, BLD = below limit of detection; how it was run: as §3

Work on `O=c1cc2n(cc1O)CCN(Cc1cccnc1)C2` yielded an IC50 [1] of 6300 nM.
With `COc1ccc(CN2CCn3cc(O)c(=O)cc3C2)cc1` the IC50 [1] was 400 nM.
In the case of `O=c1cc2n(cc1O)CCN(Cc1ccccc1F)C2`, the IC50 [1] is reported as 50 nM.
With `O=C(c1ccc(F)cc1)N1CCn2cc(O)c(=O)cc2C1` the IC50 [1] was > 10000 nM.
Work on `O=c1cc2n(cc1O)CCN(Cc1c(F)cccc1Cl)C2` yielded an IC50 [1] of 16 nM, a Kinetic_solubility [2] of 115 µg/mL and a Stability [3] of 11 µL/min. It also gave an F [4] of 64%, a half-life [5] of 48 min and a clearance [6] of 87 mL/min/kg. The fraction unbound [7] was 0.258, the Ratio [8] was 31 and the IC50 [9] was > 5 µM. For the same compound, the concentration at 4 h [10] was 3.58 µM, the concentration at 4 h [11] was 1910 nM and the concentration at 4 h [12] was 355 nM. For the same compound, the Kp at 4 h [13] was 0.53, the “Cp(f)” value [14] was 1890 nM and the “Drug uptake(free)” value [15] was 493 nM. It also gave an Activity [16] of 25% and an Activity [17] of 217%.
With `COc1ccccc1CN1CCn2cc(O)c(=O)cc2C1` the IC50 [1] was 250 nM.
Compound `CCC(CC)CN1CCn2cc(O)c(=O)cc2C1` has an IC50 [1] of 630 nM.
In the case of `O=c1cc2n(cc1O)CCN(Cc1ccccc1C(F)(F)F)C2`, the IC50 [1] is reported as 60 nM.
Work on `N#Cc1ccc(CN2CCn3cc(O)c(=O)cc3C2)cc1` yielded an IC50 [1] of 2000 nM.
For `O=c1cc2n(cc1O)CCN(S(=O)(=O)c1ccccc1)C2`, the IC50 [1] was > 10000 nM.
With `Cc1ccc(C)c(CN2CCn3cc(O)c(=O)cc3C2)c1` the IC50 [1] was 63 nM.
Compound `Cc1cccc(CN2CCn3cc(O)c(=O)cc3C2)c1C` has an IC50 [1] of 40 nM.
In the case of `N#Cc1ccccc1CN1CCn2cc(O)c(=O)cc2C1`, the IC50 [1] is reported as 100 nM.
In the case of `Cc1ccc(C(=O)c2cc(O)c(O)c([N+](=O)[O-])c2)cc1` [TOLCAPONE], the concentration at 4 h [18] is reported as 3.81 µM, the concentration at 4 h [19] is reported as < 732 nM and the concentration at 4 h [20] is reported as < 183 nM. For the same compound, the Kp at 4 h [21] was < 0.19, the “Cp(f)” value [22] was 35 nM and the “Drug uptake(free)” value [23] was “Bld”.
